# Test results from ChEMBL document CHEMBL4014309, “Development of an Acrylate Derivative Targeting the NLRP3 Inflammasome for the Treatment of Inflammatory Bowel Disease” (J Med Chem, 2017).
# The source made the active and inactive calls. The rule behind the calls is not given here.
# Tests used:
# [1] = test system: Rattus norvegicus; assay: Anti-inflammatory activity in DNBS-induced Sprague-Dawley rat colitis model assessed as reduction in DNBS-induced IL-1beta levels in colon administered ig for 6 days simulatneously with 6 days of DNBS-challenge by ELISA; assay type: functional
# [2] = Cysteamine reactivity of the compound in PBS assessed as second order rate constant for free cysteamine release at 250 uM and pH 7.4 after 90 mins by DTNB reagent based RP-UHPLC analysis
# In short: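 Compound (250 µM) was mixed with equimolar cysteamine in pH 7.4 PBS containing 12.5% CH3CN at 37 °C. Free cysteamine was tracked with DTNB at several time points over 90 min. Second-order k2 came from 1/[CAM] = 1/[CAM]0 + kt, using 3–10 points per plot; mean ± SEM of ≥3 experiments.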
# [3] = target: NACHT, LRR and PYD domains-containing protein 3 (Mus musculus) (UniProt Q8R4B8); assay: Inhibition of NLRP3 inflammasome in LPS-primed C57BL/6 mouse bone marrow derived macrophages assessed as reduction in nigericin-induced caspase-1 activation at 10 to 100 uM preincubated for 1 hr followed by stimulation with nigericin measured after 30 mins by Western blot analysis
# [4] = test system: Rattus norvegicus; assay: Antiinflammatory activity in DNBS-induced Sprague-Dawley rat colitis model assessed as DNBS-induced macroscopic damage score at 50 mg/kg/day, ig administered as suspension in olive oil for 6 days simulatneously with 6 days of DNBS-challenge (reference value: 8.6 +/- 0.6); assay type: functional
# [5] = Stability of the compound in simulated intestinal fluid at 1.56 mg as suspension in olive oil and pH 7 after 2 hrs by UHPLC-MS analysis
# In short: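 1.56 mg suspended in 100 µL olive oil, mixed with 100 µL SGF (pH 2, pepsin 3.2 mg/mL) for 2 h at 37 °C with shaking. Then 200 µL SIF (pH 7, pancreatin 2 mg/mL) was added for a further 2 h. Dedicated samples at 0, 30, 60 and 120 min were extracted with acetonitrile and analysed by UHPLC-MS. ≥3 repeats.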
# [6] = test system: Rattus norvegicus; assay: (§1) Antiinflammatory activity in DNBS-induced Sprague-Dawley rat colitis model assessed as reduction in DNBS-induced spleen weight increase by measuring increase in spleen weight at 50 mg/kg/day, ig administered as suspension in olive oil for 6 days simulatneously with 6 days of DNBS-challenge measured daily during compound dosing (reference value: 39.3%); assay type: functional; design: scale not given: the % may be the effect or the level left
# In short: (§2)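 Spleen weight was used as an index of systemic inflammation. Rats had intrarectal DNBS (15 mg/0.25 mL 50% ethanol) and 6 days of intragastric dosing: 1 mg/kg/day in 1% methylcellulose, or 12.5–50 mg/kg/day in 0.2 mL olive oil. The spleen was weighed at sacrifice and expressed as percent increase versus control, n = 10.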
# [7] = target: T1, Caspase-1 (Homo sapiens) (UniProt P29466); assay: Inhibition of recombinant human caspase-1 at 10 to 100 uM using z-YVAD-AFC as substrate measured every 10 mins for 3 hrs by fluorescence analysis
# T1 sequence (whole entry): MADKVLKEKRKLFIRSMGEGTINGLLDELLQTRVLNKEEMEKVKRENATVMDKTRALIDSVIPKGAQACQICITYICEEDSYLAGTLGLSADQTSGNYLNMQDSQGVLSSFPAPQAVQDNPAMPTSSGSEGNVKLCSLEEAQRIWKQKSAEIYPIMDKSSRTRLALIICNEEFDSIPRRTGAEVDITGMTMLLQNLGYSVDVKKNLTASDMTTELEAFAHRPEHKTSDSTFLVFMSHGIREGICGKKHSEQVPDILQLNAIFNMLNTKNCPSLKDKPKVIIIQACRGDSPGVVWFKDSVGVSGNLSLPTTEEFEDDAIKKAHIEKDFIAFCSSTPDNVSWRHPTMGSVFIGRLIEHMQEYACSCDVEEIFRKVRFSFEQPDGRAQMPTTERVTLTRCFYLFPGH
# [8] = test system: Rattus norvegicus; assay: as §1, with “25” for “50”; assay type: functional; design: scale not given: the % may be the effect or the level left; in short: as §2
# [9] = target: NACHT, LRR and PYD domains-containing protein 3 (Homo sapiens) (UniProt Q96P20); assay: Inhibition of recombinant human NLRP3 ATPase assessed as hydrolysis of ATP at 100 uM preincubated for 15 mins followed by addition of ATP measured after 40 mins by ADP-Glo assay
# In short: (§3)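 Human recombinant NLRP3 (0.105 µg) in 20 mM Tris-HCl pH 7.8, 133 mM NaCl, 20 mM MgCl2, 3 mM KCl, 0.56 mM EDTA, 0.5% DMSO. Compound (100 or 50 µM) was preincubated 15 min at 37 °C, then ATP (250 µM) was added for 40 min at 37 °C. ADP was read by ADP-Glo luminescence. Result is % inhibition vs vehicle; mean ± SEM, ≥3 experiments.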
# [10] = target: NACHT, LRR and PYD domains-containing protein 3 (Homo sapiens) (UniProt Q96P20); assay: Inhibition of recombinant human NLRP3 ATPase assessed as hydrolysis of ATP at 50 uM preincubated for 15 mins followed by addition of ATP measured after 40 mins by ADP-Glo assay; in short: as §3
# [11] = target: NACHT, LRR and PYD domains-containing protein 3 (Mus musculus) (UniProt Q8R4B8); assay: Inhibition of NLRP3 inflammasome in LPS-primed C57BL/6 mouse bone marrow derived macrophages assessed as reduction in nigericin-induced IL-1beta production at 10 uM preincubated for 1 hr followed by stimulation with nigericin measured after 30 mins by ELISA
# In short: (§4)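 Bone marrow macrophages from C57BL/6 mice, differentiated with 20% L-cell medium, primed with LPS (1 µg/mL, 3 h). Test agent or vehicle was added for 1 h, then ATP (5 mM, 30 min) or nigericin (10 µM, 30 min). IL-1β in the medium was measured by ELISA. LDH in the medium was measured colorimetrically as % of total cellular LDH.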
# [12] = test system: Rattus norvegicus; assay: Anti-inflammatory activity in DNBS-induced Sprague-Dawley rat colitis model assessed as reduction in DNBS-induced increase in MPO levels in colon at 12.5 to 50 mg/kg/day, ig for 6 days simulatneously with 6 days of DNBS-challenge by ELISA; assay type: functional, organism-based
# In short: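 DNBS colitis (15 mg intrarectal in 50% ethanol) was treated by the intragastric route for 6 days from induction (1 mg/kg/day in 1% methylcellulose, or 12.5–50 mg/kg/day in olive oil). Colonic samples (30 mg) were taken adjacent and distal to the necrotic area, homogenized, and assayed for MPO by ELISA. Results are ng MPO per mg tissue, mean ± SEM, n = 10.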
# [13] = test system: Rattus norvegicus; assay: Antiinflammatory activity in DNBS-induced Sprague-Dawley rat colitis model assessed as DNBS-induced decrease in colonic length at 12.5 mg/kg/day, ig administered as suspension in olive oil for 6 days simulatneously with 6 days of DNBS-challenge (reference value: -34.4%); assay type: functional; design: scale not given: the % may be the effect or the level left
# [14] = Cysteamine reactivity in PBS assessed as free compound level at pH 7.4 measured after 4 hrs by DTNB reagent based RP-UHPLC analysis
# In short: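 The compound was reacted with excess cysteamine in pH 7.4 phosphate buffer with CH3CN cosolvent at 37 °C. Remaining compound was followed by UHPLC over 4 h, sampled at 30 min, 60 min and 4 h, and expressed as percent of starting concentration.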
# [15] = target: NACHT, LRR and PYD domains-containing protein 3 (Mus musculus) (UniProt Q8R4B8); assay: Inhibition of NLRP3 inflammasome in LPS-primed C57BL/6 mouse bone marrow derived macrophages assessed as reduction in nigericin-induced pyroptosis at 10 to 100 uM preincubated for 1 hr followed by stimulation with ATP measured after 30 mins by LDH release assay; in short: as §4
# NACHT, LRR and PYD domains-containing protein 3 (Mus musculus), sequence (Q8R4B8 whole entry, the tested form may be a part): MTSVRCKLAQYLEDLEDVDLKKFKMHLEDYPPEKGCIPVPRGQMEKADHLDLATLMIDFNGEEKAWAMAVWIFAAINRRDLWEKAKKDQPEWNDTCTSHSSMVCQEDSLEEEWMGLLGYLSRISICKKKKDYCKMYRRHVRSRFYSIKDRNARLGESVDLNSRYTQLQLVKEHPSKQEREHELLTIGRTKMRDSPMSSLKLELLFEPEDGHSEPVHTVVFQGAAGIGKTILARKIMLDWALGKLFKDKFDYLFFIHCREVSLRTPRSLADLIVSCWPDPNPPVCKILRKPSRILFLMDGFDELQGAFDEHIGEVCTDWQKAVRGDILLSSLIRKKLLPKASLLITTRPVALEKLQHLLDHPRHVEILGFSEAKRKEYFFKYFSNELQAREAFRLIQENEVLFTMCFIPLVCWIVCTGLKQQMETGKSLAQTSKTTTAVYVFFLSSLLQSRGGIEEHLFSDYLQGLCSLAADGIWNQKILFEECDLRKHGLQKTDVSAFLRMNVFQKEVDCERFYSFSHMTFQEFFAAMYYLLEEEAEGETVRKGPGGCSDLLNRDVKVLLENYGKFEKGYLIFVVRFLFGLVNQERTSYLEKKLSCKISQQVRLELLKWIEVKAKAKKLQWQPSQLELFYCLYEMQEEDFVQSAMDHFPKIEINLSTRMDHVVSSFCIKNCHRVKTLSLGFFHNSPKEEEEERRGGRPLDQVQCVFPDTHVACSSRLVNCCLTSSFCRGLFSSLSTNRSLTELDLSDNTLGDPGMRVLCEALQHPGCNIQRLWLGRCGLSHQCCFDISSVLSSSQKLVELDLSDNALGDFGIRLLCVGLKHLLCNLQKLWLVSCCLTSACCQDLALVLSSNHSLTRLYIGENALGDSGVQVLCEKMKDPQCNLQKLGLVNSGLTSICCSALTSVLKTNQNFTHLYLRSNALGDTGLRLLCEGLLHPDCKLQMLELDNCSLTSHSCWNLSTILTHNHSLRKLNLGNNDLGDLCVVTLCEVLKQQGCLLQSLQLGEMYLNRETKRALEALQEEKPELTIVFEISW
# NACHT, LRR and PYD domains-containing protein 3 (Homo sapiens), sequence (Q96P20 whole entry, the tested form may be a part): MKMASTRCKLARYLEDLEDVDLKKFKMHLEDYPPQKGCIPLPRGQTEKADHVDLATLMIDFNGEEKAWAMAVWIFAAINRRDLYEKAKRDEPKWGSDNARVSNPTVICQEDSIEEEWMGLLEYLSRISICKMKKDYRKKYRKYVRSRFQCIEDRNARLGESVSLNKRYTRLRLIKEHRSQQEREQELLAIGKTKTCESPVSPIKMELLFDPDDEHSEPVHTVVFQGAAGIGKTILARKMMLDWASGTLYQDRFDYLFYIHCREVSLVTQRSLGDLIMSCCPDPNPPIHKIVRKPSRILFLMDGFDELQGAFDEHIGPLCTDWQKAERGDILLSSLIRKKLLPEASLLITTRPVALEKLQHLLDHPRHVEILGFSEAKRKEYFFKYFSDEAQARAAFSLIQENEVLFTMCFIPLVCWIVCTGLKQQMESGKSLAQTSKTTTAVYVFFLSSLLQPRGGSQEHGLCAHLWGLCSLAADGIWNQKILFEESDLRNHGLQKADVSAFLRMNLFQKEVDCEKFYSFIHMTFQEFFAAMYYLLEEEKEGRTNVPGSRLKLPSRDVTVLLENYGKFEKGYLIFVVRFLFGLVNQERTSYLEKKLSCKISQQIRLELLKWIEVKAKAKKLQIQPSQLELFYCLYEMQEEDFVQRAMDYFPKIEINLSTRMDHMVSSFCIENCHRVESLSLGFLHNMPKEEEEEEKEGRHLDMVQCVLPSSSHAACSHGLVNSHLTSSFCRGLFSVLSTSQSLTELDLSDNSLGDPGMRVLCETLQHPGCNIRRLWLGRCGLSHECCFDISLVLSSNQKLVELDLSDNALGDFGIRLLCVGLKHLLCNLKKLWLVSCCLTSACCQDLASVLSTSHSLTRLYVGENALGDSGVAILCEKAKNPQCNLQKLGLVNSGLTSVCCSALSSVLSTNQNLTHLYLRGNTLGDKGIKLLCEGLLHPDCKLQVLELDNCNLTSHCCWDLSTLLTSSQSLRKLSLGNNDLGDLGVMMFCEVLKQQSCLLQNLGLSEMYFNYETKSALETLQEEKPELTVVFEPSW
smiles,measurement,setting,value
C=C(Cc1ccccc1Cl)C(=O)OCC,Activity,[1],Dose-dependent effect
same,Drug metabolism,[2],Metabolite not detected
same,inhibition,[3],Active
same,Activity_index,[4],2.8
same,Stability,[5],> 99.5%
same,Activity,[6],4.8%
same,inhibition,[7],inactive
same,Activity,[8],4.3%
same,inhibition,[9],52%
same,inhibition,[10],29%
same,inhibition,[11],Active
same,Activity,[12],Active
same,Activity,[13],-19%
same,Stability,[14],77.5%
same,inhibition,[15],Active
